proCasp7 act: counter-screen: procaspase-7 (human) activation; P55210; recombinant procaspase-7, Ac-DEVD-pNA absorbance 405 nm; D23A/D198A/D206A triple mutant, cannot self-cleave; scale: DMSO 0, 5 µM enzyme 100; activation, % at 8.5 µM; 330,000 compounds, 0.093% hits;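 active means percent activation above the screen-wide mean plus 3 SD, cut at about 25% in these data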
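Test system: Procaspase-7 triple mutant (PC-7 D3A). Also added: Ac-DEVD-pNA substrate, 400 µM as added. Schedule: 1 h enzyme–compound preincubation and 2 h substrate reaction, both 25 °C. Signal: p-Nitroaniline absorbance at 405 nm, read at 0 and 120 min. Control set: low DMSO alone, high DMSO plus 5 µM PC-7.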
procasp3 activ: activators of human procaspase-3; 330,000 compounds, 0.11% hits; activation, % at 8.5 µM; recombinant procaspase-3 D3A, Ac-DEVD-pNA absorbance 405 nm;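 active means activation above the mean of all tested compounds plus 3 SD, cut at about 21% in these data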;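 further: 0% = DMSO alone and 100% = DMSO wells spiked with extra 5 µM PC-3 D3A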
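Assay system: Procaspase-3 D3A mutant, all three cleavage aspartates alanine. Buffer or medium: Zinc-free HEPES saline buffer with Triton X-100. Times: 1 h compound preincubation, 2 h substrate hydrolysis at 25 °C. Measured by: 405 nm absorbance of p-nitroaniline, reads at 0 and 120 min. Read-out basis: percent activation relative to control range. Replicates: singlicate.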
T cell modulator: T cell immune modulators affecting CD8 T cell-vesicle binding | AID 2052 | 330,000 compounds, 0.068% hits | response (vesicle binding), % at 7 µM | 2C CD8+ T cell-vesicle binding, flow cytometry; stronger effect = lower value;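 active means response, share of CD8 T cells binding vesicles, and their 90th percentile fluorescence all below set limits, cut at about 80% in these data, passing the limit was not always enough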;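 further: values below 100% mean blocked vesicle binding to the CD8+ T cells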
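incubation = binding step 1.5 h, 37 °C, antibody labelling 20 min, ice | test system = 2C mouse CD8+ T cells | read-out basis = percent CD8+ FL2 mean versus row control | controls = Peptide-free naked vesicles (low) and QL9 vesicles with 0.7% DMSO vehicle (high) | detection = flow cytometry of vesicle-bound cells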
CaV13 FRET inh: Primary screen for inhibitors of IQ motif and Ca2+-dependent inactivation inhibitor domain binding in CACNA1D, Förster resonance energy transfer in living cells, …. HEK cells, CFP/YFP FRET ICDI-IQ, plate reader, 10 min; percent FRET-ratio fall versus neutral wells. 340,000 compounds, 0.098% hits. inhibition, % at 12.3 µM. AID 743397;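 active means mean replicate inhibition of at least 30% and at least 1% of replicates passing that level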;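 further: 0% = median of the neutral control wells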
GRK2 aptamer HTS: inhibitors of human GRK2 displacing RNA aptamer; P25098; bead flow cytometry, FAM-aptamer displacement from GRK2; inhibition of aptamer binding, % at 10 µM; 330,000 compounds, 0.59% hits;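 active means inhibition of aptamer binding above 40%, roughly 3 SD of noise, on plates passing a quality check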;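 further: median bead fluorescence of bound FAM aptamer so fluorescent compounds give negative values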
Target sequence (P25098 whole entry, looked up): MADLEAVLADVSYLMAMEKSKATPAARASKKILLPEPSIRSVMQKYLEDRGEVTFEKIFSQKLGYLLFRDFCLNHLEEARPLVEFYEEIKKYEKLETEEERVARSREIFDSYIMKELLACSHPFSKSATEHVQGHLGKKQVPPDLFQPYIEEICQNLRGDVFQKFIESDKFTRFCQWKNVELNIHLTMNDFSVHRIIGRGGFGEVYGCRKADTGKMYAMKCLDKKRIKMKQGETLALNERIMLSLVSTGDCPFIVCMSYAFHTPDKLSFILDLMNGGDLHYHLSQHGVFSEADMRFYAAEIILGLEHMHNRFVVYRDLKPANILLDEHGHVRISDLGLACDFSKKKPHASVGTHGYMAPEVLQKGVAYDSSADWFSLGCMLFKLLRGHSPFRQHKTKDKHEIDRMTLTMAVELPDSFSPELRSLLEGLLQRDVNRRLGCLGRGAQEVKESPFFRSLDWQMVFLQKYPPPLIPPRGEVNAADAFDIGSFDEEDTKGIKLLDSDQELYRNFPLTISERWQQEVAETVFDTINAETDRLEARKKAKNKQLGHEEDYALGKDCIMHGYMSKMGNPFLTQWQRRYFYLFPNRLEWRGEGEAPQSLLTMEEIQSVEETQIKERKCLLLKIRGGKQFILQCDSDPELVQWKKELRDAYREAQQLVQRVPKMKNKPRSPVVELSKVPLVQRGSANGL
aDG glyco up: alpha-DG glycosylation activation | activation, % at 10 µM | Pro5-aDG cells, alpha-DG glycosylation AlphaScreen (IIH6); 0% Pro5, 100% B10-LARGE cell signal | 360,000 compounds, 0.22% hits;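 active means activation of at least 8% versus controls, or a plate z-score of at least 8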;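 further: Pro5 are CHO cells carrying HIG-tagged alpha-DG that lacks glycosylation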
GRK2 CP1: confirmation of human GRK2 inhibitors displacing RNA aptamer; aptamer displacement, % at 10 µM; shares compounds with GRK2 aptamer HTS; 2,000 compounds, 4% hits; bead-bound GRK2, FAM-aptamer displacement, flow cytometry; AID 504451;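 active means aptamer displacement above 40%, near three times the noise of non-fluorescent compounds, on plates passing quality checks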;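 further: negative values mostly reflect intrinsic compound fluorescence rather than true enhancement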
Aptamer quench: quenches fluorescent RNA aptamer, GRK2 hit artifact | AID 504521 | Fluorescent RNA aptamer beads, quenching, flow cytometry; stronger effect = higher value | 110 tested, under 10 active | fluorescence change (kMESF span), kMESF (concentration not given with the values) | shares compounds with GRK2 aptamer HTS;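 active means compounds whose bead fluorescence drops by more than 37 kMESF across the dose range, marking them as dye quenchers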
Aptamer quench SP: quenches fluorescent RNA aptamer, GRK2 hit artifact. shares compounds with GRK2 aptamer HTS. Carboxyfluorescein RNA aptamer on beads, flow cytometry quenching; stronger effect = lower value. fluorescence response (% of DMSO), % at 10 µM. 2,000 tested, under 10 active. AID 504580;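 active means compounds that quench the bead-bound fluorescent RNA probe, cutting fluorescence to under half of the solvent control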;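 further: counterscreen run without GRK2 so only probe quenching by compound is measured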
GRK2 confirm 2: human GRK2 inhibition confirmation, cherry pick 2; inhibition of aptamer binding, % at 10 µM; bead-bound GRK2, FAM-aptamer displacement, flow cytometry; shares compounds with GRK2 aptamer HTS; 360 tested, under 10 active;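 active means inhibition of aptamer binding above 40%, about triple the noise seen with nonglowing compounds, on plates passing quality control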;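 further: negative values mostly come from compounds that fluoresce themselves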
FAM quench CP2: counter-screen for GRK2 binding hits: quenchers of fluorescent RNA aptamer; 360 tested, under 10 active; fluorescence response vs DMSO, % at 10 µM; shares compounds with GRK2 aptamer HTS; AID 588494; carboxyfluorescein RNA aptamer beads, flow cytometry quenching; stronger effect = lower value;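 active means response vs DMSO under 50%, meaning signal dropped by over half, treated as fluorescence quencher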;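 further: labelled aptamer on streptavidin beads without GRK2 as a quench counter-screen; 100% = bead fluorescence of DMSO wells and lower means quenching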
Active calls of the source: *; / = no result given. Shown are actives, neighbours in structure and some others; about 1.1% of the full set was active somewhere.

SMILES	proCasp7 act	procasp3 activ	T cell modulator	CaV13 FRET inh	GRK2 aptamer HTS	aDG glyco up	GRK2 CP1	Aptamer quench SP	others
COc1ccccc1Cc1c(-c2cccc(Br)c2)nc2ccc(C)cn12	/	/	/	-8.2	/	/	/	/
CN1CCc2nc3sc(C(=O)C45CC6CC(CC(C6)C4)C5)c(N)c3cc2C1	-7.9	-12.0	304.1	-3.2	51.0*	0.2	-20.8	93.5
COc1ccc(S(=O)(=O)CCC(=O)Nc2ccc(OC)cc2OC)cc1	2.0	-3.2	353.0	-4.6	4.0	-0.1	/	/	GRK2 confirm 2=-6.7;FAM quench CP2=102.0
CCOc1ccccc1N1CCN(C(=O)c2ccccc2SCC(=O)N2CCCC2)CC1	0.2	7.0	245.9	-3.6	0.0	-0.1	/	/
COc1ccc(CC(=O)OCC(=O)c2ccc(S(=O)(=O)N3CCCCC3)cc2)cc1	3.0	-106.6	379.6	-15.6	3.0	-0.1	/	/
O=C(Nc1nc2c(ccc3ccccc32)s1)c1ccco1	-8.8	6.9	210.4	-4.3	0.0	0.0	/	/	GRK2 confirm 2=4.8;FAM quench CP2=101.0
C=CCNC(=S)N/N=C(\C)c1cccc(OC)c1	6.6	-3.5	239.1	-4.1	0.0	2.6	/	/
COc1ccc(-c2cc(C(=O)NCc3ccc(Cl)cc3)no2)cc1OC	3.1	5.8	596.7	-7.9	38.0	-0.1	-0.5	192.3
CCn1cc([N+](=O)[O-])c(=O)c2cc(F)c(N3CCOCC3)cc21	-68.7	-11.3	344.8	-18.8	64.0*	0.0	0.5	98.2
Nc1ncnc2c1ccn2[C@H]1CN(Cc2ccc3c(c2)OCO3)C[C@@H](COC(=O)c2ccccc2)O1	/	/	/	-4.7	/	-0.4	/	/
CCOC(=O)[C@H]1[C@H]2COc3ccc(Br)cc3[C@@H]2N2C(=O)CN(Cc3ccccc3)C(=O)[C@@]12C	7.9	-1.6	206.4	-10.5	1.0	0.2	/	/
COc1ccc2cc3c(N)nn(C(=O)c4ccccc4[N+](=O)[O-])c3nc2c1	-20.2	-2.8	117.2	-4.3	5.0	0.3	/	/
NC(=O)c1ncn([C@@H]2O[C@H](C(=O)N3CCCN(Cc4ccccc4F)CC3)[C@@H](O)[C@H]2O)n1	/	/	/	-3.4	/	/	/	/
C/C(=N\NC(=O)CNC(=O)C(c1ccccc1)c1ccccc1)c1ccccc1	7.9	-8.7	212.9	-4.0	2.0	-0.2	/	/
Cc1c(NC(=O)c2ccc(S(=O)(=O)N(C)C)cc2)cccc1-n1cnnn1	12.9	6.8	554.9	-5.6	94.0*	-0.3	-3.3	97.9
O=C(Cc1ccccc1)NS(=O)(=O)c1ccc(N=NN2CCOCC2)cc1	-7.9	-9.1	105.2	-2.7	26.0	0.2	-2.9	99.1
CC(C)C#Cc1cnc2c(c1)C(=O)N([C@@H](C)CO)C[C@@H](C)[C@H](CN(C)Cc1cccc(F)c1)O2	/	/	/	-2.8	/	0.1	/	/
CC(C)C[C@@H]1COc2cccc(NCCO)c2S(=O)(=O)N1	/	/	/	-4.9	/	/	/	/
CC(=O)Oc1ccc(C(=O)[C@H]2[C@H]3C(=O)N(c4cccc5ccccc45)C(=O)[C@H]3[C@@H]3C=CC=NN32)cc1	-1.2	-5.1	175.0	-3.4	73.0*	-0.5	/	/	GRK2 confirm 2=7.8;FAM quench CP2=101.0
COc1ccc(C2CC(c3ccc4ccccc4c3)=NN2C(=O)CNC2CCCCC2)cc1 (stereo not drawn)	-14.0	4.6	256.2	3.6	2.0	5.5	/	/
Cc1ccc(Cn2c(SC3CCOC3=O)nc3ccccc3c2=O)cc1 (stereo not drawn)	-4.0	-2.5	339.2	-7.2	43.0*	-0.2	/	/	GRK2 confirm 2=-2.1;FAM quench CP2=99.0
O=C(NCc1ccc(F)cc1)c1c2c(nc3ccccc13)CCC2	-4.2	1.4	341.6	-6.4	2.0	-0.2	/	/	GRK2 confirm 2=-15.9;FAM quench CP2=100.0
CCN(CC)c1ccc(NC(=O)Cn2nnc(-c3cccc(OC)c3OC)n2)c(C)c1	18.1	-4.8	344.3	-5.6	95.0*	-0.5	1.0	96.3
CC(=O)Nc1ccc(NC(=O)c2ccco2)cc1	-4.4	-0.7	398.8	-4.0	6.0	-0.4	/	/
O=C(NCC1OCCc2ccccc21)c1ccc(NC(=O)c2ccccc2Cl)cc1 (stereo not drawn)	3.2	2.2	249.0	-12.5	47.0*	0.7	/	/	GRK2 confirm 2=-3.5;FAM quench CP2=101.0
SMILES	proCasp7 act	procasp3 activ	T cell modulator	CaV13 FRET inh	GRK2 aptamer HTS	aDG glyco up	GRK2 CP1	Aptamer quench SP	others
COC(=O)CC#C[C@@H](C)[C@H](NS(=O)(=O)c1ccc(C)cc1)C(C)(C)C	/	/	/	-5.4	/	/	/	/
Cc1cc2n(n1)C(c1ccccc1)Nc1ccccc1-2 (stereo not drawn)	-2.4	-9.3	263.5	-5.6	0.0	0.2	/	/
CN(C)c1cccc(C(=O)OCc2cc(=O)oc3cc(O)ccc23)c1	16.9	1.9	392.8	-3.9	54.0*	-0.1	54.8*	100.7	Aptamer quench=4
CSc1c(CC(=O)Nc2ccccc2C(F)(F)F)n(Cc2ccccc2)c2ccccc12	1.8	3.3	290.6	-19.3	100.0*	0.4	/	/	GRK2 confirm 2=-2.8;FAM quench CP2=101.0
O=C(N[C@H](c1cccc(Br)c1)[C@@H]1CCCC=C1c1ccccc1)C(F)(F)F	/	/	/	-10.1	/	/	/	/
Cn1c(SCc2nnc(-c3ccccc3Br)o2)nc2sc3c(c2c1=O)CCC3	10.2	0.0	763.8	-4.6	0.0	0.6	/	/	GRK2 confirm 2=23.5;FAM quench CP2=100.0
CCN(CCCNC(=O)Cn1ncc2c([nH]c3ccc(C)cc32)c1=O)c1cccc(C)c1	-1.8	2.2	58.8	/	0.0	2.2	-5.8	99.5
O=C(CS(=O)(=O)c1cccc(C(F)(F)F)c1)Nc1ccccc1Cl	6.4	1.2	233.7	-3.6	1.0	0.0	/	/	GRK2 confirm 2=-5.2;FAM quench CP2=107.0
Cc1ccc(C(CNS(=O)(=O)c2ccccc2)N2CCN(C)CC2)cc1 (stereo not drawn)	5.4	-5.4	348.0	-1.3	0.0	1.4	/	/	GRK2 confirm 2=5.5;FAM quench CP2=99.0
COc1ccc(/C=C2\CCc3c2nc2ccccc2c3C(=O)O)cc1OC	-28.3	-16.5	539.8	-11.7	1.0	-0.1	17.2	99.8
CC(CCc1ccccc1)NC(=O)C1CCCN(C(=O)c2cc3sccc3n2C)C1 (stereo not drawn)	11.8	0.1	432.3	-6.4	0.0	0.3	/	/
CN(c1ccccc1C(=O)N1CCN(c2ccccc2F)CC1)S(=O)(=O)c1ccccc1	/	/	530.9	/	0.0	0.3	/	/
